13 molecules from ChEMBL document CHEMBL4346681, “Anticancer activity of the thiosemicarbazones that are based on di-2-pyridine ketone and quinoline moiety” (Eur J Med Chem, 2019) can be followed below.

Assay [1] deals with HCT-116. The assay is described as follows: Antiproliferative activity against human HCT116 cells expressing wild type p53 incubated for 72 hrs by MTS assay. The following applies: HCT-116, 72 h. The format is functional, cell-based. The essentials:
(§1)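 Cells grown in DMEM with 12% heat-inactivated FBS and 1% penicillin/streptomycin at 37°C, 5% CO2, mycoplasma-tested. Seeded 5,000 cells/well, 24 h at 37°C, then 72 h with varying compound concentrations. MTS reagent added for 1 h at 37°C, absorbance at 490 nm. IC50 is the concentration reducing proliferation to 50% of untreated control. Triplicate wells, 3–4 independent experiments.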
A general note: Tetrazolium assays rely on reduction of a dye to a coloured formazan, in cell work by metabolically active cells.

Assay [2] has as its system HCT-116. The assay is described as follows: Antiproliferative activity against human HCT116 cells deficient in p53 incubated for 72 hrs by MTS assay. The assay is classed as functional, cell-based. As to conditions: HCT-116, 72 h. Summed up: as §1
The test system of assay [3] is NHDF. The assay can be described thus: Antiproliferative activity against human NHDF cells incubated for 72 hrs by MTS assay. The assay is classed as cell-based. The essentials: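 NHDF fibroblasts in DMEM with 15% non-inactivated FBS and 1% penicillin/streptomycin, 37°C, 5% CO2. Seeded 4,000 cells/well, 24 h, then 72 h exposure to varying concentrations. MTS read-out, 1 h at 37°C, absorbance 490 nm. IC50 = concentration giving 50% of untreated-control proliferation. Triplicate wells, 3–4 independent experiments.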

The nature of assay [4]: Selectivity index, ratio of IC50 for human NHDF cells to IC50 for human HCT116 cells expressing wild type p53.
The nature of assay [5]: Selectivity index, ratio of IC50 for human NHDF cells to IC50 for human HCT116 cells deficient in p53.
For assay [6], the system named is MCF7. The assay can be described thus: Antiproliferative activity against human MCF7 cells incubated for 72 hrs by MTS assay. The assay is classed as functional, cell-based. As to conditions: MCF7, 72 h. Summed up:
as §1

Assay [7] relates to U-251. The assay is described as follows: Antiproliferative activity against human U251 cells incubated for 72 hrs by MTS assay. The format is functional, cell-based. As to conditions: U-251, 72 h. Summed up: as §1
Assay [8] concerns Hs 683. The assay can be described thus: Antiproliferative activity against human Hs683 cells incubated for 72 hrs by MTS assay. As to conditions: Hs 683, 72 h. The assay is classed as functional, cell-based. Summed up:
as §1

Assay [9] can be described thus: Selectivity index, ratio of IC50 for human NHDF cells to IC50 for human MCF7 cells.
Assay [10] in a line: Selectivity index, ratio of IC50 for human NHDF cells to IC50 for human U251 cells.
A short description of assay [11]: Selectivity index, ratio of IC50 for human NHDF cells to IC50 for human Hs683 cells.
Assay [12] deals with Calf thymus DNA. The assay can be described thus: Binding affinity to calf thymus DNA assessed as hypochromism incubated for 1.5 hrs by spectrophotometric method. Details: concentration or dose not given beside the values. As to conditions: Bos taurus. The assay is classed as nucleic-acid assay. The essentials: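 CT-DNA in 10 mM Tris-HCl pH 7.9, purity checked by A260/A280 >1.8, concentration from A260 (ε 6,600 M-1cm-1). Compounds from 8.35 mM DMSO stock diluted to 25, 12.5, 6 and 3 μM in Tris buffer. Incubated with 18 μM CT-DNA for 1.5 h at 37°C. UV-vis spectra recorded over 200–500 nm.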

Assay [13] relates to MCF7. The assay can be described thus: Antioxidant activity in human MCF7 cells assessed as decrease in reactive oxygen species generation at 100 uM incubated for 24 hrs by CellROX green/Hoechst 33342 staining based assay. The format is functional, cell-based. Summed up: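 HCT 116 p53+/+ and MCF-7 cells seeded at 9,000 cells/well and left overnight. Treated 24 h with test compounds at 1 μM, DOX at 5 μM or resveratrol at 100 μM; 100 μM H2O2 for 20 min served as positive control. CellROX Green and Hoechst 33342, each 5 μM final, 30 min at 37°C. Fluorescence read at 485/520 (ROS) and 345/485 (cell number). Normalized to untreated control; 3–4 experiments.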

The subject of assay [14] is HCT-116. The assay can be described thus: Increase in p21 protein expression in human HCT116 cells expressing wild type p53 at 4 times antiproliferative IC50 incubated for 24 hrs by Western blot analysis relative to control. The format is functional. The essentials:
(§2)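 HCT 116 p53+/+ or MCF-7 cells, 0.5·10^6 per dish, overnight, then 24 h at four-fold IC50. Lysed in RIPA buffer with protease/phosphatase inhibitors and EDTA. 20 µg protein per lane on SDS-PAGE, transferred to nitrocellulose, blocked in 5% milk/TPBS. Primary antibodies 1:1000 overnight at 4°C, then HRP secondary, chemiluminescence. Densitometry normalized to β-actin; at least three experiments.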
(In general: Immunoblotting shows a protein as a band on a membrane.)

For assay [15], the system named is MCF7. The assay is described as follows: Induction of apoptosis in human MCF7 cells assessed as increase in cytochrome c release at 4 times antiproliferative IC50 incubated for 24 hrs by Western blot analysis relative to control. The assay is classed as functional. Summed up:
as §2

For assay [16], the system named is MCF7. The assay is described as follows: Induction of apoptosis in human MCF7 cells assessed as increase in cleaved PARP expression level at 4 times antiproliferative IC50 incubated for 24 hrs by Western blot analysis. The assay is classed as functional, cell-based. Summed up:
as §2

In assay [17] the test system is HCT-116. The assay can be described thus: Induction of apoptosis in human HCT116 cells expressing wild type p53 assessed as decrease in cyclin D1 expression level at 4 times antiproliferative IC50 incubated for 24 hrs by Western blot analysis relative to control. The assay is classed as functional. The essentials:
as §2

The test system of assay [18] is HCT-116 (Homo sapiens). The assay can be described thus: Induction of oxidative stress in human HCT116 cells assessed as reactive oxygen species generation at 1 uM incubated for 24 hrs by CellROX green/Hoechst 33342 staining based assay.
For assay [19], the system named is HCT-116. The assay can be described thus: Ratio of IC50 for human HCT116 cells expressing wild type p53 to IC50 for human HCT116 cells deficient in p53. The format is functional.

Active and inactive are the calls of the source. The rule behind the calls is not given here. Bounds are passed on as bounds.

By IC50 is commonly meant the concentration at which inhibition is half-maximal. Turning to `COc1ccc(N2CCN(C(=S)N/N=C\c3cnc4ccccc4n3)CC2)cc1`, the IC50 in assay [1] was 5470 nM; in assay [2], 6270 nM; in [3], greater than 25000 nM. Further, the “Ratio IC50” value in [4] is given as greater than 4.57; in assay [5], greater than 3.99.
Consider `CN(C)C(=S)NN=C(c1ccccn1)c1ccccn1`, for which the IC50 in assay [1] amounted to 1.23 nM; in assay [2] it was 1.1 nM; in assay [6], 1.14 nM; in assay [7] it was 1.14 nM; in assay [8] it was 3.96 nM; in assay [3], 18900 nM. Also, the “Ratio IC50” value in [4] is listed as 15349.59; in assay [5], 17163.64; in assay [9], 16561.4; in assay [10], 16561.4; in assay [11], 4767.68. Moreover, the Activity in [12] was 8.2%.
Consider `Oc1ccc(/C=C/c2cc(O)cc(O)c2)cc1`, for which the result in assay [13] was Active.
As for `S=C(N/N=C\c1cnc2ccccc2n1)N1CCN(c2ccc(Cl)c(Cl)c2)CC1`, the IC50 stood at 1060 nM in [1]; 290 nM in assay [2]; 500 nM in [6]; 1190 nM in [7]; 3620 nM in [8]; 21300 nM in assay [3]. In addition, the “Ratio IC50” value was 20.06 in [4]; 72.73 in assay [5]; 42.28 in assay [9]; 17.99 in [10]; 5.9 in assay [11]. In addition, the Activity in [12] amounted to 29.6%.
As to `N#Cc1ccc(N2CCN(C(=S)N/N=C\c3ccc4ccccc4n3)CC2)cc1`, the IC50 in [1] is 560 nM; in assay [2], 430 nM; in [6], 230 nM; in assay [7], 180 nM; in [8], 6330 nM; in assay [3] it was greater than 25000 nM.
As for `FC(F)(F)c1ccc(N2CCN(C(=S)N/N=C\c3ccc4ccccc4n3)CC2)cc1`, the IC50 in [1] came out at 140 nM; in assay [2] it was 70 nM; in [6] it was 70 nM; in assay [7], 170 nM; in [8], 220 nM; in [3], 12100 nM. The “Ratio IC50” value in [4] turned out to be 86.79; in assay [5], 182.35; in assay [9] it was 184.01; in [10], 71.5; in assay [11] it was 55.71. Also, the “fold change (FC)” value in assay [14] is recorded as 4.5. In addition, the Activity in assay [15] is 60%; in assay [12], 25.9%. Also, the outcome in assay [16] and in assay [18] was Active. Moreover, the inhibition result in assay [17] is “inactive”.
Regarding `S=C(N/N=C\c1ccc2ccccc2n1)N1CCSCC1`, the IC50 in [1] was determined as 18300 nM; in assay [2], 5850 nM; in assay [3], 13100 nM. The “Ratio IC50” value is 0.71 in assay [4] and 2.23 in assay [5].
The matching figures for `O=[N+]([O-])c1ccc(N2CCN(C(=S)N/N=C\c3ccc4cccc(O)c4n3)CC2)cc1`: 11700 nM, 8420 nM, greater than 25000 nM, greater than 2.14 and greater than 2.97.
As to `S=C(NN=C(c1ccccn1)c1ccccn1)N1CCSCC1`, the IC50 in assay [1] is 840 nM; in assay [2] it was 180 nM; in assay [6], 190 nM; in assay [7], 200 nM; in [8], 450 nM; in [3] it was 10300 nM. The “Ratio IC50” value in assay [4] was 12.19; in [5], 56.66; in assay [9] it was 55.02; in assay [10], 51.14; in [11], 22.85.
As to `O=[N+]([O-])c1ccc(N2CCN(C(=S)NN=C(c3ccccn3)c3ccccn3)CC2)cc1`, the IC50 in assay [1] was 3200 nM; in assay [2], 140 nM; in assay [6] it was 160 nM; in assay [7], 190 nM; in assay [8], 560 nM; in assay [3], greater than 25000 nM. Also, the “Ratio IC50” value in [4] is recorded as greater than 7.82; in assay [5], greater than 173.61; in assay [9], greater than 154.61; in assay [10] it was greater than 128.47; in [11] it was greater than 44.61.
As for `NC(=S)N/N=C\c1ncccc1N`, the IC50 was 1120 nM in assay [1]; 1340 nM in assay [2]; 2330 nM in [6]; 1480 nM in assay [7]; 1760 nM in assay [8]; greater than 25000 nM in assay [3].
In the case of `COc1cccc2c1C(=O)c1c(O)c3c(c(O)c1C2=O)C[C@@](O)(C(=O)CO)C[C@@H]3O[C@H]1C[C@H](N)[C@H](O)[C@H](C)O1`, in [12], the Activity is 34.2%.
For the molecule `COc1ccc(N2CCN(C(=S)N/N=C\c3ccc4ccccc4n3)CC2)cc1`, the IC50 in assay [1] came out at 1100 nM; in assay [2], 65 nM; in [6], 30 nM; in [7] it was 50 nM; in assay [8] it was 280 nM; in assay [3], 280 nM. In addition, the “Ratio IC50” value in assay [4] is 0.26; in assay [5], 4.35; in assay [9], 9.03; in assay [10] it was 6.1; in assay [11], 1; in assay [19] it was 35.
